The values that follow come from ChEMBL document CHEMBL3286331, “Design, synthesis and evaluation of novel quinazoline-2,4-dione derivatives as chitin synthase inhibitors and antifungal agents” (Bioorg Med Chem, 2014).

Values after ≈ are worked out from the molar mass of the structure shown.

The subject of one experiment is Candida albicans. Description: Antifungal activity against Candida albicans ATCC 76615 after 48 hrs by disc diffusion method. In kind it is functional. The settings on record: ATCC 76615, 48 h. In a few lines: (§1)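 Disc diffusion on modified Sabouraud-chloramphenicol agar (1% peptone, 2% glucose, […]), compounds as sterile-water stocks; fluconazole and polyoxin B positive controls; MIC (mg/L) recorded after 48 h at 37 °C.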
A general note: In agar diffusion tests the substance spreads into inoculated agar from a disc or well.

The subject of the next experiment is Cryptococcus neoformans. Kind of experiment: Antifungal activity against Cryptococcus neoformans after 48 hrs by disc diffusion method. In kind it is functional. Put shortly: as §1
Experiment [1] concerns Aspergillus flavus. Description: Antifungal activity against Aspergillus flavus after 48 hrs by disc diffusion method. In kind it is functional. Put shortly:
as §1

The test system of experiment [2] is Staphylococcus aureus. Description: Antibacterial activity against Staphylococcus aureus ATCC 25923 after overnight incubation by disc diffusion method. The format is functional. In a few lines: (§2)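 Agar disc diffusion on beef extract–peptone medium (1% peptone, 0.3% beef extract, 0.5% NaCl, […]), compounds dissolved in sterile water; streptomycin sulfate positive control; plates incubated overnight at 37 °C, then MIC recorded (mg/L).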

The test system of a further experiment is Bacillus spizizenii. Description: Antibacterial activity against Bacillus subtilis ATCC 6633 after overnight incubation by disc diffusion method. The format is functional. Put shortly: as §2
Experiment [3] has as its system Staphylococcus aureus. Kind of experiment: Antibacterial activity against methicillin-resistant Staphylococcus aureus N315 after overnight incubation by disc diffusion method. In kind it is functional. In a few lines: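 Disc diffusion on beef extract-peptone agar (1% peptone, 0.3% beef extract, 0.5% NaCl, […]); compounds dissolved in sterile water; streptomycin sulfate positive control; plates incubated overnight at 37 °C, then MIC (mg/L) recorded.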

The next experiment relates to Bacillus. Description: Antibacterial activity against Bacillus proteus after overnight incubation by disc diffusion method. The format is functional. Put shortly: as §2
Another experiment has as its system Escherichia coli. Kind of experiment: Antibacterial activity against Escherichia coli JM 109 after overnight incubation by disc diffusion method. The format is functional. In a few lines: as §2
A further experiment deals with Pseudomonas aeruginosa. Kind of experiment: Antibacterial activity against Pseudomonas aeruginosa CR56 after overnight incubation by disc diffusion method. The format is functional. In a few lines: as §2
The nature of experiment [4]: Inhibition of Saccharomyces cerevisiae CGMCC 2.145 chitin synthase assessed as UDP-GlcNAc conversion to chitin after 45 mins by ELISA. Put shortly: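 Enzyme prepared from S. cerevisiae cells sonicated at 4 °C in 50 mM Tris–HCl pH 7.0 with protease inhibitors and PMSF; 55,000 g membrane pellet used. Wells hold UDP-GlcNAc plus 320 mM GlcNAc, compound in Tris buffer (final DMSO below 3%), 45 min at 37 °C. Chitin detected with HRP–wheat germ agglutinin, TMB read at 450 nm against a chitin standard curve; IC50 derived.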
Background: An ELISA detects its analyte on a solid surface through an enzyme-linked reagent.

In experiment [5] the test system is Aspergillus flavus. Kind of experiment: Ratio of polyoxin B MIC to compound MIC for Aspergillus flavus. The format is functional.
Experiment [6] has as its system Aspergillus flavus. Kind of experiment: Ratio of fluconazole MIC to compound MIC for Aspergillus flavus. The format is functional.

A word on the MIC: it is the lowest concentration that inhibits growth of the organism. Low values mean a more susceptible organism, high ones a less susceptible organism. The term IC50 denotes the concentration that inhibits the measured activity by half.

As to `CN(CC(=O)NC(C)(C)C)CC(O)Cn1c(=O)c2ccccc2n(C)c1=O.Cl` (centres undefined), the minimal inhibitory concentration (MIC) is more than 512 µg/mL against Candida albicans; 128 µg/mL against Cryptococcus neoformans; 64 µg/mL against Aspergillus flavus [1]; not below 512 µg/mL in the experiment with Staphylococcus aureus [2]; not below 512 µg/mL against Bacillus spizizenii; not below 512 µg/mL in the experiment with Staphylococcus aureus [3]. The MIC against Bacillus, in the experiment on Escherichia coli and against Pseudomonas aeruginosa was not below 512 µg/mL throughout. For the same compound, the 50% inhibitory concentration (IC50) in experiment [4] was found to be 140 µM.

Turning to `COC(=O)c1ccccc1NC(=O)CN(C)CC(O)Cn1c(=O)c2ccccc2n(C)c1=O.Cl` (centres undefined), the MIC against Candida albicans is 32 µg/mL; against Cryptococcus neoformans, 2 µg/mL; in the experiment with Aspergillus flavus [1], 4 µg/mL; against Staphylococcus aureus [2], not below 512 µg/mL; against Bacillus spizizenii, not below 512 µg/mL; with Staphylococcus aureus [3], not below 512 µg/mL. For the same compound, the minimal inhibitory concentration (MIC) in the experiment with Bacillus, in the experiment with Escherichia coli and with Pseudomonas aeruginosa was not below 512 µg/mL throughout. In addition, the Ratio was determined as 8 in the experiment with Aspergillus flavus [5] and 16 with Aspergillus flavus [6]. Also, the IC50 in [4] came to 170 µM.

For `CN(CC(=O)Nc1ccccc1)CC(O)Cn1c(=O)c2ccccc2n(C)c1=O.Cl` (centres undefined), the MIC is 32 µg/mL against Candida albicans; 64 µg/mL in the experiment on Cryptococcus neoformans; more than 512 µg/mL in the experiment on Aspergillus flavus [1]; not below 512 µg/mL in the experiment on Staphylococcus aureus [2]; not below 512 µg/mL in the experiment on Bacillus spizizenii; not below 512 µg/mL against Staphylococcus aureus [3]. Also, the minimum inhibitory concentration (MIC) with Bacillus, in the experiment with Escherichia coli and in the experiment on Pseudomonas aeruginosa was not below 512 µg/mL throughout. Further, in experiment [4], the IC50 is more than 750 µM.

For `CN(CC(=O)Nc1ccc([N+](=O)[O-])cc1)CC(O)Cn1c(=O)c2ccccc2n(C)c1=O.Cl` (centres undefined), the MIC in the experiment with Candida albicans is more than 512 µg/mL; in the experiment with Cryptococcus neoformans, 64 µg/mL; in the experiment with Aspergillus flavus [1], 64 µg/mL; with Staphylococcus aureus [2], not below 512 µg/mL; against Bacillus spizizenii, not below 512 µg/mL; in the experiment on Staphylococcus aureus [3] it was not below 512 µg/mL. In addition, the MIC against Bacillus, in the experiment on Escherichia coli and with Pseudomonas aeruginosa was not below 512 µg/mL each time. Besides, the IC50 in experiment [4] was more than 750 µM.

Consider `CN(CC(=O)N(C)c1ccccc1)CC(O)Cn1c(=O)c2ccccc2n(C)c1=O.Cl` (centres undefined), for which the MIC against Candida albicans is 64 µg/mL; in the experiment with Cryptococcus neoformans it was 8 µg/mL; in the experiment on Aspergillus flavus [1], 256 µg/mL; in the experiment with Staphylococcus aureus [2], not below 512 µg/mL; in the experiment with Bacillus spizizenii it was not below 512 µg/mL; in the experiment with Staphylococcus aureus [3], not below 512 µg/mL. Besides, the minimum inhibitory concentration (MIC) against Bacillus, against Escherichia coli and in the experiment on Pseudomonas aeruginosa was not below 512 µg/mL each time. Besides, in experiment [4], the half-maximal inhibitory concentration (IC50) amounted to 320 µM.

As for `CCN(CC)C(=O)CN(C)CC(O)Cn1c(=O)c2ccccc2n(C)c1=O.Cl` (centres undefined), the minimal inhibitory concentration (MIC) against Candida albicans was 64 µg/mL; against Cryptococcus neoformans, 16 µg/mL; against Aspergillus flavus [1], 8 µg/mL; with Staphylococcus aureus [2] it was not below 512 µg/mL; in the experiment on Bacillus spizizenii, not below 512 µg/mL; in the experiment on Staphylococcus aureus [3] it was not below 512 µg/mL. Besides, the MIC against Bacillus, in the experiment with Escherichia coli and against Pseudomonas aeruginosa was not below 512 µg/mL each time. In experiment [4], the half-inhibitory concentration (IC50) amounted to 340 µM.

For the compound `CN(CC(=O)N1CCCCC1)CC(O)Cn1c(=O)c2ccccc2n(C)c1=O.Cl` (centres undefined), the minimal inhibitory concentration (MIC) in the experiment on Candida albicans was 32 µg/mL; against Cryptococcus neoformans it was 512 µg/mL; in the experiment on Staphylococcus aureus [2] it was not below 512 µg/mL; against Bacillus spizizenii, not below 512 µg/mL; against Staphylococcus aureus [3], not below 512 µg/mL; against Bacillus, not below 512 µg/mL. For the same compound, the minimum inhibitory concentration (MIC) in the experiment on Escherichia coli and against Pseudomonas aeruginosa was not below 512 µg/mL in each case. In addition, the IC50 in experiment [4] was more than 750 µM.

Regarding `OC(Cn1cncn1)(Cn1cncn1)c1ccc(F)cc1F` [FLUCONAZOLE], the results for the MIC in the experiment on Candida albicans, in the experiment on Cryptococcus neoformans and against Aspergillus flavus [1] were 32 µg/mL (≈ 104 µM), 2 µg/mL (≈ 6.53 µM) and 64 µg/mL (≈ 209 µM), respectively.

In the case of `NC(=O)OC[C@H](O)[C@@H](O)[C@H](N)C(=O)N[C@H](C(=O)O)[C@H]1O[C@@H](n2cc(CO)c(=O)[nH]c2=O)[C@H](O)[C@@H]1O` [POLYOXIN B], the minimum inhibitory concentration (MIC) against Candida albicans turned out to be 16 µg/mL (≈ 31.5 µM); against Cryptococcus neoformans, 4 µg/mL (≈ 7.88 µM); against Aspergillus flavus [1], 32 µg/mL (≈ 63.1 µM). For the same compound, in experiment [4], the half-maximal inhibitory concentration (IC50) worked out at 180 µM.

Turning to `CN[C@@H]1[C@H](O[C@H]2[C@H](O[C@H]3[C@H](O)[C@@H](O)[C@H](N=C(N)N)[C@@H](O)[C@@H]3N=C(N)N)O[C@@H](C)[C@]2(O)C=O)O[C@@H](CO)[C@H](O)[C@H]1O.CN[C@@H]1[C@H](O[C@H]2[C@H](O[C@H]3[C@H](O)[C@@H](O)[C@H](N=C(N)N)[C@@H](O)[C@@H]3N=C(N)N)O[C@@H](C)[C@]2(O)C=O)O[C@@H](CO)[C@H](O)[C@H]1O.O=S(=O)(O)O.O=S(=O)(O)O.O=S(=O)(O)O` [STREPTOMYCIN SULFATE], the MIC against Staphylococcus aureus [2], against Bacillus spizizenii, in the experiment on Staphylococcus aureus [3], in the experiment on Bacillus, with Escherichia coli and in the experiment with Pseudomonas aeruginosa was 64 µg/mL each time.
